Experiments:
Format in all cases: functional
RXF 393 = experiment: Cytotoxicity against human RXF393 cells assessed as growth inhibition after 48 hrs by SRB assay; details: RXF 393, 48 h
Summary of the method: (§1)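 NCI 60-cell panel; compounds passing a single-dose screen (10−5 M, 48 h) were tested at five 10-fold dilutions (10−4 to 10−8 M) with 48 h drug exposure. GI50 is the molar concentration giving 50% reduction in net cell growth relative to cell numbers on day 0.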

SF-268 = experiment: Cytotoxicity against human SF268 cells assessed as growth inhibition after 48 hrs by SRB assay; details: SF-268, 48 h; summary of the method: as §1
M14 = experiment: Cytotoxicity against human M14 cells assessed as growth inhibition after 48 hrs by SRB assay; details: M14, 48 h; summary of the method: as §1
SW-620 = experiment: Cytotoxicity against human SW620 cells assessed as growth inhibition after 48 hrs by SRB assay; details: SW-620, 48 h
NCI-H460 = experiment: Cytotoxicity against human NCI-H460 cells assessed as growth inhibition after 48 hrs by SRB assay; details: NCI-H460, 48 h; summary of the method: as §1
BT-549 = experiment: Cytotoxicity against human BT549 cells assessed as growth inhibition after 48 hrs by SRB assay; details: BT-549, 48 h; summary of the method: as §1
[1] = Cytotoxicity against human OVCAR4 cells assessed as growth inhibition after 48 hrs by SRB assay; details: OVCAR-4, 48 h; summary of the method: as §1
NCI-H23 = experiment: Cytotoxicity against human NCI-H23 cells assessed as growth inhibition after 48 hrs by SRB assay; details: NCI-H23, 48 h; summary of the method: as §1
SK-MEL-5 = experiment: Cytotoxicity against human SK-MEL-5 cells assessed as growth inhibition after 48 hrs by SRB assay; details: SK-MEL-5, 48 h; summary of the method: as §1
LOX IMVI = experiment: Cytotoxicity against human LOXIMVI cells assessed as growth inhibition after 48 hrs by SRB assay; summary of the method: as §1
[2] = Cytotoxicity against human NCI-ADR-RES cells assessed as growth inhibition after 48 hrs by SRB assay; summary of the method: as §1
K562 = experiment: Cytotoxicity against human K562 cells assessed as growth inhibition after 48 hrs by SRB assay; details: K562, 48 h; summary of the method: as §1
HT-29 = experiment: Cytotoxicity against human HT-29 cells assessed as growth inhibition after 48 hrs by SRB assay; details: HT-29, 48 h; summary of the method: as §1
[3] = Cytotoxicity against human HCT116 cells assessed as growth inhibition after 48 hrs by SRB assay; details: HCT-116, 48 h; summary of the method: as §1
[4] = Cytotoxicity against human PC3 cells assessed as growth inhibition after 48 hrs by SRB assay; details: PC-3, 48 h; summary of the method: as §1
RPMI-8226 = experiment: Cytotoxicity against human RPMI8226 cells assessed as growth inhibition after 48 hrs by SRB assay; details: RPMI-8226, 48 h; summary of the method: as §1
KM12 = experiment: Cytotoxicity against human KM12 cells assessed as growth inhibition after 48 hrs by SRB assay; details: KM12, 48 h; summary of the method: as §1
MCF7 = experiment: Cytotoxicity against human MCF7 cells assessed as growth inhibition after 48 hrs by SRB assay; details: MCF7, 48 h; summary of the method: as §1
[5] = Cytotoxicity against human HCT15 cells assessed as growth inhibition after 48 hrs by SRB assay; details: HCT-15, 48 h; summary of the method: as §1
[6] = Cytotoxicity against human OVCAR3 cells assessed as growth inhibition after 48 hrs by SRB assay; details: OVCAR-3, 48 h; summary of the method: as §1
HCC 2998 = experiment: Cytotoxicity against human HCC2998 cells assessed as growth inhibition after 48 hrs by SRB assay; details: HCC 2998, 48 h; summary of the method: as §1
TK-10 = experiment: Cytotoxicity against human TK10 cells assessed as growth inhibition after 48 hrs by SRB assay; details: TK-10, 48 h
COLO 205 = experiment: Cytotoxicity against human COLO205 cells assessed as growth inhibition after 48 hrs by SRB assay; details: COLO 205, 48 h; summary of the method: as §1
SK-OV-3 = experiment: Cytotoxicity against human SKOV3 cells assessed as growth inhibition after 48 hrs by SRB assay; details: SK-OV-3, 48 h; summary of the method: as §1
SNB-19 = experiment: Cytotoxicity against human SNB19 cells assessed as growth inhibition after 48 hrs by SRB assay; details: SNB-19, 48 h; summary of the method: as §1
U-251 = experiment: Cytotoxicity against human U251 cells assessed as growth inhibition after 48 hrs by SRB assay; details: U-251, 48 h
SN12C = experiment: Cytotoxicity against human SN12C cells assessed as growth inhibition after 48 hrs by SRB assay; summary of the method: as §1
DU-145 = experiment: Cytotoxicity against human DU145 cells assessed as growth inhibition after 48 hrs by SRB assay; details: DU-145, 48 h; summary of the method: as §1
MOLT-4 = experiment: Cytotoxicity against human MOLT4 cells assessed as growth inhibition after 48 hrs by SRB assay; details: MOLT-4, 48 h; summary of the method: as §1
MDA-MB-435 = experiment: Cytotoxicity against human MDA-MB-435 cells assessed as growth inhibition after 48 hrs by SRB assay; details: MDA-MB-435, 48 h; summary of the method: as §1
A498 = experiment: Cytotoxicity against human A498 cells assessed as growth inhibition after 48 hrs by SRB assay; details: A498, 48 h; summary of the method: as §1
NCI-H226 = experiment: Cytotoxicity against human NCI-H226 cells assessed as growth inhibition after 48 hrs by SRB assay; details: NCI-H226, 48 h; summary of the method: as §1
786-0 = experiment: Cytotoxicity against human 786-0 cells assessed as growth inhibition after 48 hrs by SRB assay; details: 786-0, 48 h; summary of the method: as §1
IGROV-1 = experiment: Cytotoxicity against human IGROV1 cells assessed as growth inhibition after 48 hrs by SRB assay; details: IGROV-1, 48 h; summary of the method: as §1
HL-60(TB) = experiment: Cytotoxicity against human HL-60(TB) cells assessed as growth inhibition after 48 hrs by SRB assay; details: HL-60, 48 h
Summary of the method: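 NCI 60-cell panel, leukemia subpanel. Five-dose screen at 10-fold dilutions from 10−4 to 10−8 M with 48 h drug exposure. GI50 is the molar concentration giving 50% reduction in net cell growth compared with cell numbers on day 0.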

SF-539 = experiment: Cytotoxicity against human SF539 cells assessed as growth inhibition after 48 hrs by SRB assay; details: SF-539, 48 h; summary of the method: as §1
MDA-MB-231 = experiment: Cytotoxicity against human MDA-MB-231 cells assessed as growth inhibition after 48 hrs by SRB assay; details: MDA-MB-231, 48 h; summary of the method: as §1
CAKI-1 = experiment: Cytotoxicity against human Caki1 cells assessed as growth inhibition after 48 hrs by SRB assay; details: CAKI-1, 48 h; summary of the method: as §1
SF-295 = experiment: Cytotoxicity against human SF295 cells assessed as growth inhibition after 48 hrs by SRB assay; details: SF-295, 48 h; summary of the method: as §1
SNB-75 = experiment: Cytotoxicity against human SNB75 cells assessed as growth inhibition after 48 hrs by SRB assay; details: SNB-75, 48 h
[7] = Cytotoxicity against human Hs578T cells assessed as growth inhibition after 48 hrs by SRB assay; details: Hs-578T; summary of the method: as §1
[8] = Cytotoxicity against human UACC62 cells assessed as growth inhibition after 48 hrs by SRB assay; details: UACC-62, 48 h
[9] = Cytotoxicity against human OVCAR8 cells assessed as growth inhibition after 48 hrs by SRB assay; details: OVCAR-8, 48 h; summary of the method: as §1

Compound: COc1cc(/C(C#N)=C/c2nc3ccccc3s2)cc(OC)c1OC
- GI50 (RXF 393): 0.148 µM
- GI50 (SF-268): 1.03 µM
- GI50 (M14): 0.193 µM
- GI50 (SW-620): 0.038 µM
- GI50 (NCI-H460): 0.336 µM
- GI50 (BT-549): 12.2 µM
- GI50 [1]: 3.86 µM
- GI50 (NCI-H23): 3.25 µM
- GI50 (SK-MEL-5): 0.1 µM
- GI50 (LOX IMVI): 0.073 µM
- GI50 [2]: 0.059 µM
- GI50 (K562): 0.051 µM
- GI50 (HT-29): 0.037 µM
- GI50 [3]: 0.052 µM
- GI50 [4]: 0.341 µM
- GI50 (RPMI-8226): 0.237 µM
- GI50 (KM12): 0.278 µM
- GI50 (MCF7): 0.034 µM
- GI50 [5]: 0.045 µM
- GI50 [6]: 0.031 µM
- GI50 (HCC 2998): 0.297 µM
- GI50 (TK-10): 0.063 µM
- GI50 (COLO 205): 0.036 µM
- GI50 (SK-OV-3): 0.626 µM
- GI50 (SNB-19): 2.49 µM
- GI50 (U-251): 1.65 µM
- GI50 (SN12C): 0.515 µM
- GI50 (DU-145): 0.333 µM
- GI50 (MOLT-4): 9.2 µM
- GI50 (MDA-MB-435): 0.021 µM
- GI50 (A498): 0.198 µM
- GI50 (NCI-H226): 0.844 µM
- GI50 (786-0): 1.06 µM
- GI50 (IGROV-1): 1.27 µM
- GI50 (HL-60(TB)): 0.066 µM
- GI50 (SF-539): 0.097 µM
- GI50 (MDA-MB-231): 0.992 µM
- GI50 (CAKI-1): 0.047 µM
- GI50 (SF-295): 0.508 µM
- GI50 (SNB-75): 0.145 µM
- GI50 [7]: 1.29 µM
- GI50 [8]: 0.052 µM
- GI50 [9]: 0.438 µM

— ChEMBL document CHEMBL3407388, “Synthesis, anticancer activity and molecular docking studies on a series of heterocyclic trans-cyanocombretastatin analogues as antitubulin agents” (2015)
